Measured values reported in ChEMBL document CHEMBL1158072, “Antioxidative phenolics from the fresh leaves of Ternstroemia japonica” (J Nat Prod, 2006).

Key:
[1] = Antioxidant activity assessed as peroxynitrite scavenging activity by fluorescence spectroscopy; assay type: functional
Method in brief: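 Authentic peroxynitrite oxidation of dihydrorhodamine 123 (final 5 µM) in N2-purged buffer of 90 mM NaCl, 50 mM Na3PO4, 5 mM KCl and 100 µM DTPA, pH 7.4. Fluorescence read 5 min after treatment with and without ONOO- at ex 480/em 530 nm. Signal taken as final minus background. DL-penicillamine positive control. IC50 reported as mean ± standard error, n = 3.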

[2] = Antioxidant activity assessed as inhibition of hydroxyl radical generation by fluorescence spectroscopy; assay type: functional
Method in brief: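 Test samples in 10% EtOH (final 0.4%) added to 1 mM H2O2 plus 0.2 mM FeSO4 and incubated 37 °C for 5 min. Esterase-treated 2 µM DCHF-DA (in EtOH) then added and fluorescence followed for 30 min at ex 460/em 530 nm. Trolox positive control. IC50 reported as mean ± standard error of triplicate experiments.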

[3] = tested on: Kidney; assay: Antioxidant activity assessed as inhibition of total reactive oxygen species generation in Wistar rat kidney by 2',7'-dichlorofluorescein based fluorescence spectroscopy; assay type: functional, tissue-based
Method in brief: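 Rat kidney homogenate (postmicrosomal fraction) from freshly killed male Wistar rats, 150-200 g, mixed with samples in 10% EtOH (final 0.4%). DCHF-DA (12.5 mM, in EtOH, final 0.2%) added in 50 mM phosphate buffer pH 7.4 and incubated 37 °C for 30 min. DCF fluorescence read at ex 460/em 530 nm. Trolox positive control. IC50 reported as mean ± standard error, triplicate.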

IC50 [1] [µM]	IC50 [2] [µM]	IC50 [3] [µM]	SMILES
1.05			CC(C)(S)C(N)C(=O)O (racemic) [DL-PENICILLAMINE]
2.56	4.72	55	O=C(Cc1ccc(O)c(O)c1)O[C@H]1[C@H](OCCc2ccc(O)cc2)O[C@H](CO)[C@@H](O)[C@@H]1O [TERNSTROSIDE E]
13.5	5.28	82.2	O=c1c(O[C@@H]2O[C@H](CO)[C@@H](O)[C@H](O)[C@H]2O[C@@H]2OC[C@@H](O)[C@H](O)[C@H]2O)c(-c2ccc(O[C@@H]3O[C@H](CO)[C@@H](O)[C@H](O)[C@H]3O)cc2)oc2cc(O)cc(O)c12
1.54	4.21	45.4	O=C(Cc1ccc(O)c(O)c1)O[C@H]1[C@H](OCCc2cc(O)c(O)cc2O)O[C@H](CO)[C@@H](O)[C@@H]1O
1.69	3.41	39.3	O=C(Cc1ccc(O)c(O)c1)O[C@H]1[C@H](OCCc2ccc(O)c(O)c2)O[C@H](CO)[C@@H](O)[C@@H]1O [TERNSTROSIDE A]
3.85	6.5	66.9	O=C(Cc1ccc(O)c(O)c1)OC[C@H]1O[C@@H](OCCc2ccc(O)c(O)c2)[C@H](O)[C@@H](O)[C@@H]1O [TERNSTROSIDE D]
	2.83	29.5	Cc1c(C)c2c(c(C)c1O)CCC(C)(C(=O)O)O2 (configuration not stated) [TROLOX]
1.14	3.26	33.3	O=C(Cc1ccc(O)c(O)c1)O[C@@H]1[C@@H](O)[C@H](OCCc2ccc(O)c(O)c2)O[C@H](CO)[C@H]1O [TERNSTROSIDE C]
2.36	4.66	62.5	O=C(Cc1ccc(O)cc1)O[C@H]1[C@H](OCCc2ccc(O)c(O)c2)O[C@H](CO)[C@@H](O)[C@@H]1O [TERNSTROSIDE B]

SMILES	IC50 [1] [µM]	IC50 [2] [µM]	IC50 [3] [µM]
O=c1c(O)c(-c2ccc(O)c(O)c2)oc2cc(O)cc(O)c12 [QUERCETIN]	1.38	2.39	29.1
